Results published in ChEMBL document CHEMBL4316619 (Bioorg Med Chem Lett, 2019).
Calls of active or inactive are those of the source. The rule behind the calls is not given here.

What was measured:
[1] = Apparent permeability across apical to basolateral side in human Caco2 cells measured after 2 hrs in presence of 3% BSA; assay type: ADME, cell-based; conditions: caco-2, 2 h
In short: (§1)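 Permeability was measured across Caco-2 monolayers in both directions, apical to basolateral and basolateral to apical. […] Runs were done with and without 3% BSA, and mass recovery (%) was reported for each direction. Efflux ratio = Papp B→A / Papp A→B.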

[2] = Drug level in C57BL/6 mouse liver at 30 mg/kg, ip measured at 1 hrs; assay type: ADME, organism-based; conditions: in vivo
In short: (§2)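 Male C57BL/6 mice received a single intraperitoneal dose of 30 mg/kg (N=3). Compound concentrations were followed over time in plasma, liver and lung. Tmax, Cmax, terminal t1/2, AUClast and AUCINF were derived from the mean concentration-time profiles.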

[3] = Tmax in C57BL/6 mouse liver at 30 mg/kg, ip; assay type: ADME, organism-based
In short: (§3)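 Male C57BL/6 mice, single intraperitoneal 30 mg/kg dose, N=3. Plasma, liver and lung concentrations followed over time to give concentration-time profiles, from which Tmax, Cmax, terminal t1/2, AUClast and AUCINF were derived.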

Influenza A virus [4] = experiment: Antiviral activity against Influenza A virus A/PR/8/34 (H1N1) infected in MDCK cells assessed as fold reduction in virus titer at 10 uM measured after 48 hrs by hemagglutination assay relative to control; assay type: functional, A/Puerto Rico/8/1934(H1N1)
In short: (§4)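 MDCK cells were infected with A/PR/8/34 (H1N1) at MOI 0.1 and incubated with compound for 48 h. Supernatant virus was then quantified by hemagglutination assay and standard TCID50 analysis. The single-concentration screen used 10 μM and reports fold reduction in titer. Dose-response runs used triplicate cultures, with percent titer decrease back-calculated from TCID50.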

[5] = Terminal half life in C57BL/6 mouse lung at 30 mg/kg, ip; assay type: ADME, organism-based; conditions: read-out: beta t1/2 (converted); in short: as §3
[6] = Aqueous kinetic solubility of the compound; assay type: physicochemical; conditions: buffer
[7] = AUClast in C57BL/6 mouse lung at 30 mg/kg, ip; assay type: ADME, organism-based; parameters: dose 30 mg/kg, route intraperitoneal, time 0 - last; in short: as §2
[8] = Drug level in C57BL/6 mouse lung at 30 mg/kg, ip measured at 3 hrs; assay type: ADME, organism-based; conditions: in vivo; in short: as §2
Influenza A virus [9] = experiment: Antiviral activity against Influenza A virus (A/California/7/2009(H1N1)) infected in MDCK cells assessed as reduction in virus-induced cytopathic effect measured on day 5 by Celltiter-Glo luminescence assay; assay type: functional, organism-based; conditions: 120 h
In short: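 MDCK cells were infected with seasonal influenza A strains through NIAID resources and scored for protection from virus-induced cell death. Compounds were tested at four concentrations (0.8, 4, 20, 100 μM). EC50/EC90 (reduction of viral cell death) and CC50 (reduction of cell viability) were derived in μM, and SI50 = CC50/EC50.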

[10] = Drug level in C57BL/6 mouse plasma at 30 mg/kg, ip measured at 0.083 hrs; assay type: ADME, organism-based; in short: as §2
[11] = Drug level in C57BL/6 mouse plasma at 30 mg/kg, ip measured at 3 hrs; assay type: ADME, organism-based; in short: as §3
[12] = Drug level in C57BL/6 mouse plasma at 30 mg/kg, ip measured at 4 hrs; assay type: ADME, organism-based; in short: as §3
[13] = Drug level in C57BL/6 mouse liver at 30 mg/kg, ip measured at 3 hrs; assay type: ADME, organism-based; conditions: in vivo; in short: as §2
[14] = Apparent permeability across apical to basolateral side in human Caco2 cells measured after 2 hrs; assay type: ADME, cell-based; conditions: caco-2, 2 h; in short: as §1
[15] = Apparent permeability across apical to basolateral side in human Caco2 cells assessed as drug recovery; assay type: ADME, cell-based; conditions: caco-2; in short: as §1
[16] = Drug level in C57BL/6 mouse lung at 30 mg/kg, ip measured at 8 hrs; assay type: ADME, organism-based; conditions: in vivo; in short: as §2
[17] = Drug level in C57BL/6 mouse plasma at 30 mg/kg, ip measured at 12 hrs; assay type: ADME, organism-based; in short: as §3
MDCK [18] = experiment: Cytotoxicity against MDCK cells assessed as reduction in cell viability up to 100 uM measured after 48 hrs by CellTiter Glo assay; assay type: cell-based, Canis lupus familiaris; conditions: dog
In short: (§5)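 MDCK cells were incubated with compound under the conditions of the 48 h replication assay. Cytotoxicity was read with the CellTiter-Glo ATP viability assay. Follow-up viability testing used 5, 10, 50 and 100 μM.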

[19] = Apparent permeability across apical to basolateral side in human Caco2 cells assessed as drug recovery in presence of 3% BSA; assay type: ADME, cell-based; conditions: caco-2; in short: as §1
[20] = Cmax in C57BL/6 mouse lung at 30 mg/kg, ip; assay type: ADME, organism-based; parameters: dose 30 mg/kg, route intraperitoneal; in short: as §2
[21] = AUC (infinity) in C57BL/6 mouse lung at 30 mg/kg, ip; assay type: ADME, organism-based; parameters: dose 30 mg/kg, route intraperitoneal, time infinity; in short: as §2
[22] = Drug level in C57BL/6 mouse liver at 30 mg/kg, ip measured at 4 hrs; assay type: ADME, organism-based; conditions: in vivo; in short: as §2
[23] = Drug level in C57BL/6 mouse lung at 30 mg/kg, ip measured at 0.25 hrs; assay type: ADME, organism-based; conditions: in vivo; in short: as §2
[24] = Drug level in C57BL/6 mouse plasma at 30 mg/kg, ip measured at 0.5 hrs; assay type: ADME, organism-based; in short: as §3
[25] = Drug level in C57BL/6 mouse liver at 30 mg/kg, ip measured at 0.25 hrs; assay type: ADME, organism-based; conditions: in vivo; in short: as §2
MDCK [26] = experiment: Cytotoxicity against MDCK cells assessed as reduction in cell viability measured after 48 hrs by CellTiter Glo assay; assay type: cell-based, Canis lupus familiaris; conditions: dog; in short: as §5
Influenza A virus [27] = experiment: Antiviral activity against Influenza A virus A/PR/8/34 (H1N1) infected in MDCK cells assessed as reduction in virus titer measured after 48 hrs by hemagglutination assay; assay type: functional; conditions: A/Puerto Rico/8/1934(H1N1); in short: as §4
[28] = Drug level in C57BL/6 mouse liver at 30 mg/kg, ip measured at 2 hrs; assay type: ADME, organism-based; conditions: in vivo; in short: as §2
[29] = target: Luciferin 4-monooxygenase (Photinus pyralis) (UniProt P08659); experiment: Effect on firefly luciferase activity expressed in 293 cells at 50 uM by luminescence assay; assay type: cell-based
Chain of Luciferin 4-monooxygenase (Photinus pyralis) (P08659 whole entry): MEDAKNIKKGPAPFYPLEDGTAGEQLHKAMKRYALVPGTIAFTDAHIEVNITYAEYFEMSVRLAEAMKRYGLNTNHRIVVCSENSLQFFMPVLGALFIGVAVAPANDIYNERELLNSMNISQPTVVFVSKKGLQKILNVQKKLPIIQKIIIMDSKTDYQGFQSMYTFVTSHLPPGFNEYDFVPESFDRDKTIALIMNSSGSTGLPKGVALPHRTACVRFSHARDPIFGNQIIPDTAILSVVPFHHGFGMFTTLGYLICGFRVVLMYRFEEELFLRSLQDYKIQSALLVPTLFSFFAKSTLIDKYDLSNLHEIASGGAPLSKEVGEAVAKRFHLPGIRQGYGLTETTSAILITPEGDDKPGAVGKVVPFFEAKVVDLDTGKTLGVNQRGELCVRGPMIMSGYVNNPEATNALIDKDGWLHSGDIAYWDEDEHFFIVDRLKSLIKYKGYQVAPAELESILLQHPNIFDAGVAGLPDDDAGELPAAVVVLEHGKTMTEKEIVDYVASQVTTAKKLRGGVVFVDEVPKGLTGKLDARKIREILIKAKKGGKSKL

[30] = Stability of the compound in mouse liver microsomes assessed as parent compound remaining measured immediately; assay type: ADME, Microsome; conditions: read-out: Stability
In short: (§6)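 Mouse liver microsomes; percent parent compound remaining measured at 0, 15 and 30 min.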

[31] = Drug level in C57BL/6 mouse liver at 30 mg/kg, ip measured at 0.5 hrs; assay type: ADME, organism-based; conditions: in vivo; in short: as §2
[32] = target: Non-structural protein 1 (Influenza A virus (strain A/Puerto Rico/8/1934 H1N1)) (UniProt P03496); experiment: Inhibition of Influenza A virus A/PR/8/34 (H1N1) NS1 expressed in 293 cells assessed as increase in poly(I:C)-induced IFN-beta reporter activity treated 16 hrs […] measured after 24 hrs by luciferase reporter gene assay; assay type: cell-based; conditions: Influenza A virus (A/Puerto Rico/8/1934(H1N1))
Chain of Non-structural protein 1 (Influenza A virus (strain A/Puerto Rico/8/1934 H1N1)) (P03496 whole entry): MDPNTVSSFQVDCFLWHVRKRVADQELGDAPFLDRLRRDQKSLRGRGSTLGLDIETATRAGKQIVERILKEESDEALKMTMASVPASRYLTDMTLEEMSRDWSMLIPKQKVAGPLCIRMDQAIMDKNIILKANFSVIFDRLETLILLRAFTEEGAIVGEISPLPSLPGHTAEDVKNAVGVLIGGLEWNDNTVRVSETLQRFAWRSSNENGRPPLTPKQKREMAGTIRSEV
In short: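 293 cells co-transfected with a human IFN-β promoter-driven firefly luciferase reporter and NS1 expression constructs. At 16 h post-transfection, poly(I:C) 50 μg/mL plus compound (20 μM) or 1% DMSO added for a further 24 h; luciferase read by luminometer. Untransfected cells serve as baseline.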

[33] = Drug level in C57BL/6 mouse lung at 30 mg/kg, ip measured at 2 hrs; assay type: ADME, organism-based; conditions: in vivo; in short: as §2
[34] = Cmax in C57BL/6 mouse plasma at 30 mg/kg, ip; assay type: ADME, organism-based; parameters: dose 30 mg/kg, route intraperitoneal; conditions: mouse, in vivo; in short: as §2
[35] = Stability of the compound in mouse liver microsomes assessed as parent compound remaining measured after 30 mins; assay type: ADME, Microsome; conditions: read-out: Stability; in short: as §6
[36] = Drug level in C57BL/6 mouse liver at 30 mg/kg, ip measured at 12 hrs; assay type: ADME, organism-based; conditions: in vivo; in short: as §2
[37] = Drug level in C57BL/6 mouse lung at 30 mg/kg, ip measured at 0.083 hrs; assay type: ADME, organism-based; conditions: in vivo; in short: as §2

## COc1cc(-c2ccnc3c2c(C)nn3-c2ccc(C(F)(F)F)cc2)ccc1O
[1]
  Papp: 0.22 ×10⁻⁶ cm/s
[2]
  Drug uptake: 44487 nmol/kg
[3]
  Tmax: 15 min
Influenza A virus [4]
  fold change (FC): 128
[5]
  half-life: 270 min
[6]
  Kinetic_solubility: 3.1 µM
[7]
  AUC(0-t): 53900 ng·h/mL
[8]
  Drug uptake: 10951 nmol/kg
Influenza A virus [9]
  EC50: 700 nM
  EC90: > 50 µM
[10]
  concentration at 0.083 h: 2950 nM
[11]
  concentration at 3 h: 1730 nM
[12]
  concentration at 4 h: 1200 nM
[13]
  Drug uptake: 10058 nmol/kg
[14]
  Papp: 0.1 ×10⁻⁶ cm/s
[15]
  Drug recovery: 5%
[16]
  Drug uptake: 3931 nmol/kg
[17]
  concentration at 12 h: 209 nM
MDCK [18]
  Activity: Non-Toxic
[19]
  Drug recovery: 49%
[20]
  Cmax: 18600 ng/mL
[21]
  AUC(0-inf): 53900 ng·h/mL
[22]
  Drug uptake: 13997 nmol/kg
[23]
  Drug uptake: 46490 nmol/kg
[24]
  concentration at 0.5 h: 5.76 µM
[25]
  Drug uptake: 124197 nmol/kg
MDCK [26]
  Activity: Non-Toxic
Influenza A virus [27]
  IC90: 155 nM
[28]
  Drug uptake: 18413 nmol/kg
[29]
  Activity: inactive
[30]
  remaining at 0 min: 100%
[31]
  Drug uptake: 62599 nmol/kg
[32]
  inhibition: Active
[33]
  Drug uptake: 16568 nmol/kg
[34]
  Cmax: 2437 ng/mL
[35]
  remaining at 0.5 h: 45%
[36]
  Drug uptake: 1984 nmol/kg
[37]
  Drug uptake: 20891 nmol/kg
